Test results: ChEMBL document CHEMBL3392957, “The discovery of 1,2,3,9b-tetrahydro-5H-imidazo[2,1-a]isoindol-5-ones as a new class of respiratory syncytial virus (RSV) fusion inhibitors. Part 1” (Bioorg Med Chem Lett, 2015)
Converted amounts (≈) assume the structure as drawn.

Legend:
[1] = test system: Respiratory syncytial virus; test: Antiviral activity against Respiratory syncytial virus A2 infected in human Hep2 cells assessed as inhibition of virus-induced cytopathicity after 5 days by MTT assay; assay type: functional, organism-based; settings: A2, HEp-2, 120 h
In short: (§1)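 HEp2 cells (1.0 × 10⁴/well) infected at low moi (e.g. RSV A2 at moi 0.01) and added to serially diluted compound; 5 days at 37 °C, 5% CO₂. CPE read by MTT (1 mg/ml, 2 h, 37 °C), isopropanol, absorbance 540 nm; EC₅₀ by non-linear regression. SD given where n > 2.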

[2] = Cytotoxicity against human Hep2 cells after 5 days by MTT assay; assay type: cell-based, HEp-2
In short: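 Uninfected HEp2 cells (1.0 × 10⁴/well) with serially diluted compound, 5 days at 37 °C in 5% CO₂; viability by MTT (1 mg/ml, 2 h), isopropanol, absorbance 540 nm; CC₅₀ by non-linear regression.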

[3] = test system: Respiratory syncytial virus; test: Antiviral activity against Respiratory syncytial virus B1 infected in human Hep2 cells assessed as inhibition of virus-induced cytopathicity after 5 days by MTT assay; assay type: functional, organism-based; settings: B1, HEp-2, 120 h; in short: as §1
[4] = test system: Respiratory syncytial virus; test: Antiviral activity against wild-type Respiratory syncytial virus A Long infected in human Hep2 cells assessed as inhibition of virus-induced cytopathicity after 5 days by MTT assay; assay type: functional, organism-based; settings: HEp-2, 120 h; in short: as §1
[5] = test system: Respiratory syncytial virus; test: Antiviral activity against Respiratory syncytial virus A2 infected in human Hep2 cells assessed as inhibition of virus-induced cytopathicity after 5 days by MTT assay relative to alpha-1-acid glycoprotein; assay type: functional, HEp-2
In short: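 RSV A2 CPE assay in HEp2 cells (moi 0.01, 5 days, 37 °C, MTT read-out at 540 nm) run with alpha-1-acid glycoprotein at 1.5 mg/mL; result expressed as fold shift in EC₅₀ versus the assay without AAG.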

[6] = Kinetic solubility of the compound at pH 2 by nephelometry; assay type: physicochemical; settings: buffer, read-out: Kinetic_solubility
In short: (§2)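 Kinetic solubility by nephelometry, at pH 2 and pH 6.5; reported as a range in μg/mL.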

[7] = Kinetic solubility of the compound at pH 6.5 by nephelometry; assay type: physicochemical; settings: buffer, read-out: Kinetic_solubility; in short: as §2
[8] = Lipophilicity, log D of the compound in octanol saturated mobile phase at pH 7.4 by chromatographic method; assay type: physicochemical
In short: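 Effective logD determined chromatographically on a SUPELCOSIL LC-ABZ column with octanol-saturated mobile phase, pH 7.4.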

[9] = Plasma protein binding in rat; assay type: ADME, cell-free; settings: read-out: PPB (converted)
[10] = Cmax in Sprague-Dawley rat at 19 mg/kg, po as suspension with hydroxypropylmethylcellulose; assay type: ADME, organism-based; parameters: dose 19 mg/kg, route oral; settings: in vivo
In short: (§3)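 Male Sprague-Dawley rats, n = 2, given a single oral dose. Plasma pharmacokinetics were analysed for Cmax (µM), terminal half-life (hr) and oral bioavailability F (%). The oral bioavailability estimate draws on a separate intravenous arm, also with n = 2 rats.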

[11] = Elimination half life in Sprague-Dawley rat at 19 mg/kg, po as suspension with hydroxypropylmethylcellulose; assay type: ADME, organism-based; parameters: dose 19 mg/kg, route oral; settings: in vivo, read-out: beta t1/2; in short: as §3
[12] = Oral bioavailability in Sprague-Dawley rat at 19 mg/kg as suspension with hydroxypropylmethylcellulose; assay type: ADME, organism-based; settings: in vivo; in short: as §3
[13] = Total clearance in Sprague-Dawley rat at 2.0 mg/kg, iv in 0.1 M capsitol and 10 to 12.5 % DMSO; settings: in vivo
[14] = Elimination half life in Sprague-Dawley rat at 2.0 mg/kg, iv in 0.1 M capsitol and 10 to 12.5 % DMSO; settings: in vivo, read-out: beta t1/2
[15] = Apparent volume of distribution in Sprague-Dawley rat at 2.0 mg/kg, iv in 0.1 M capsitol and 10 to 12.5 % DMSO; settings: in vivo, read-out: Vz
[16] = test system: Respiratory syncytial virus; test: Selectivity ratio of EC50 for Respiratory syncytial virus A Long harboring F protein D489Y mutant infected in human Hep2 cells to EC50 for wild-type Respiratory syncytial virus A Long infected in human Hep2 cells

| Structure (SMILES) | EC50 [1] [µM] | CC50 at 120 h [2] [µM] | further results |
| --- | --- | --- | --- |
| COCCOc1cccc(C23c4ccccc4C(=O)N2CCN3C(=O)c2ccc(F)cc2)c1 (racemic) | > 16 | > 16 | – |
| O=C(NCc1ccc(F)cc1)N1CCN2C(=O)c3ccccc3C12c1ccc(Cl)cc1 (racemic) | 0.6 | 10 | – |
| O=C(c1ccccc1)N1CCN2C(=O)c3ccccc3C12c1ccc(Cl)cc1 (racemic) | 0.45 | > 20 | – |
| O=C(c1cccc(Cl)n1)N1CCN2C(=O)c3ccccc3C12c1ccc(Cl)cc1 (racemic) | 0.47 | > 17 | – |
| O=C(c1ccc(F)cc1)N1CCN2C(=O)c3nccnc3C12c1ccc(Cl)cc1 (racemic) | > 18 | > 18 | – |
| O=C(c1ccco1)N1CCN2C(=O)c3ccccc3C12c1ccc(Cl)cc1 (racemic) | 0.26 | 12 | – |
| COc1ccc(C23c4ccccc4C(=O)N2CCN3C(=O)c2ccc(F)cc2)cc1 (racemic) | 0.53 | > 20 | – |
| CCc1ccc(C23c4ccccc4C(=O)N2CCN3C(=O)c2ccc(F)cc2)cc1 (racemic) | 0.21 | > 18 | – |
| COc1ccc(C(=O)N2CCN3C(=O)c4ccccc4C23c2ccc(Cl)cc2)cc1 (racemic) | > 20 | 16 | – |
| CCOc1ccc(C23c4ccccc4C(=O)N2CCN3C(=O)c2ccc(F)cc2)cc1 (racemic) | 0.2 | > 20 | – |
| CC(=O)COc1ccc(C23c4ccccc4C(=O)N2CCN3C(=O)c2ccc(F)cc2)cc1 (racemic) | 0.86 | > 16 | – |
| O=C(c1ccc(F)cc1)N1CCN2C(=O)c3ccncc3C12c1ccc(Cl)cc1 (racemic) | 0.23 | > 49 | EC50 [3]: 0.68 µM; EC50 [4]: 0.22 µM; fold change (FC) [5]: <10; solubility kinetic [6]: 25 µg/mL (≈ 61.3 µM); solubility kinetic [7]: 12.5 µg/mL (≈ 30.6 µM); chromatographic logD [8]: 2.8; fraction unbound [9]: 0.27; Cmax [10]: 6.3 µM; half-life [11]: > 24 h; bioavailability [12]: 28%; clearance [13]: 2.7 mL/min/kg; half-life [14]: > 24 h; Vd [15]: 6 L/kg |
| O=C(c1ccc(F)cc1)N1CCN2C(=O)c3ccccc3C12c1ccc(O)cc1 (racemic) | 11 | > 20 | – |
| O=C1c2ccccc2C2(c3ccc(Cl)cc3)NCCN12 (racemic) | > 20 | > 70 | – |
| CC(=O)N1CCN2C(=O)c3ccccc3C12c1ccc(Cl)cc1 (racemic) | 1.2 | > 20 | – |
| O=C(Nc1ccccc1)N1CCN2C(=O)c3ccccc3C12c1ccc(Cl)cc1 (racemic) | 7.1 | > 20 | – |
| COC(=O)COc1ccc(C23c4ccccc4C(=O)N2CCN3C(=O)c2ccc(F)cc2)cc1 (racemic) | 3.3 | > 16 | – |
| O=c1n(Cc2nc3ccccc3n2CCCCO)c2cnccc2n1C1CC1 | – | – | Ratio EC50 [16]: 380 |
| O=C1c2ccccc2C2(c3ccc(Cl)cc3)N(Cc3ccc(F)cc3)CCN12 (racemic) | > 20 | 16 | – |
| O=C(c1ccc(F)cc1)N1CCN2C(=O)c3ccccc3C12c1cccnc1 (racemic) | 10 | > 20 | – |
| O=C(c1ccc(OC(F)(F)F)cc1)N1CCN2C(=O)c3ccccc3C12c1ccc(Cl)cc1 (racemic) | > 20 | 5.7 | – |
| CCCOc1ccc(C23c4ccccc4C(=O)N2CCN3C(=O)c2ccc(F)cc2)cc1 (racemic) | 0.63 | > 20 | – |
| O=C(NCc1ccccc1)N1CCN2C(=O)c3ccccc3C12c1ccc(Cl)cc1 (racemic) | 0.73 | > 20 | – |
| O=C1c2ccccc2C2(c3ccc(Cl)cc3)N1CCN2c1ccccc1 (racemic) | > 20 | > 20 | – |
| COCCOc1ccc(C23c4ccccc4C(=O)N2CCN3C(=O)c2ccc(F)cc2)cc1 (racemic) | 0.25 | > 16 | – |
| O=C(c1ccc(F)cc1)N1CCN2C(=O)c3ccccc3C12c1ccccn1 (racemic) | > 20 | > 20 | – |
| CCCc1ccc(C23c4ccccc4C(=O)N2CCN3C(=O)c2ccc(F)cc2)cc1 (racemic) | 0.27 | 18 | – |

| Structure (SMILES) | EC50 [1] [µM] | CC50 at 120 h [2] [µM] | further results |
| --- | --- | --- | --- |
| O=C(c1ccc(Cl)cc1)N1CCN2C(=O)c3ccccc3C12c1ccc(Cl)cc1 (racemic) | 3.7 | 17 | – |
| O=C(c1ccc(C(F)(F)F)cc1)N1CCN2C(=O)c3ccccc3C12c1ccc(Cl)cc1 (racemic) | > 20 | 17 | – |
| CC(C)CC(=O)N1CCN2C(=O)c3ccccc3C12c1ccc(Cl)cc1 (racemic) | 0.74 | > 20 | – |
| CCC(=O)N1CCN2C(=O)c3ccccc3C12c1ccc(Cl)cc1 (racemic) | 1 | > 20 | – |
| CC(C)Oc1ccc(C23c4ccccc4C(=O)N2CCN3C(=O)c2ccc(F)cc2)cc1 (racemic) | 1.1 | > 20 | – |
| O=C(c1ccc(F)cc1)N1CCN2C(=O)c3ccccc3C12c1ccccc1 (racemic) | 1.1 | > 20 | – |
| Cc1ccc(C23c4ccccc4C(=O)N2CCN3C(=O)c2ccc(F)cc2)cc1 (racemic) | 0.18 | > 20 | – |
| COc1ccc(NC(=O)N2CCN3C(=O)c4ccccc4C23c2ccc(Cl)cc2)cc1 (racemic) | 1.6 | > 20 | – |
| O=C(Cc1ccc(F)cc1)N1CCN2C(=O)c3ccccc3C12c1ccc(Cl)cc1 (racemic) | 0.97 | > 20 | – |
| O=C(c1ccc(F)cc1)N1CCN2C(=O)c3ncccc3C12c1ccc(Cl)cc1 (racemic) | 0.88 | > 20 | – |
| NC(=O)COc1ccc(C23c4ccccc4C(=O)N2CCN3C(=O)c2ccc(F)cc2)cc1 (racemic) | 1 | 11 | – |
| O=C1c2ccccc2C2(c3ccc(Cl)cc3)N1CCN2C(=O)C1CC1 (racemic) | 4.9 | > 21 | – |
| O=C(c1ccc(F)cc1)N1CCN2C(=O)c3ccccc3C12c1cccc(Cl)c1 (racemic) | 0.19 | > 18 | – |
| N#CCOc1cccc(C23c4ccccc4C(=O)N2CCN3C(=O)c2ccc(F)cc2)c1 (racemic) | 3.4 | > 17 | – |
| O=C(c1ccc(F)cc1)N1CCN2C(=O)c3ccccc3C12 (racemic) | > 20 | > 20 | – |
| O=C(c1ccc(F)cc1)N1CCN2C(=O)c3cccnc3C12c1ccc(Cl)cc1 (racemic) | 1.2 | > 20 | – |
| COCC(=O)N1CCN2C(=O)c3ccccc3C12c1ccc(Cl)cc1 (racemic) | 2.7 | > 21 | – |
| Cc1ccc(C(=O)N2CCN3C(=O)c4ccccc4C23c2ccc(Cl)cc2)cc1 (racemic) | 5.8 | 17 | – |
| N#CCOc1ccc(C23c4ccccc4C(=O)N2CCN3C(=O)c2ccc(F)cc2)cc1 (racemic) | 0.24 | > 17 | – |
| O=C(c1ccc(F)cc1)N1CCN2C(=O)c3cnccc3C12c1ccc(Cl)cc1 (racemic) | 2.7 | > 18 | – |
| O=C(c1ccc(F)cc1)N1CCN2C(=O)c3ccccc3C12c1ccc(C(F)(F)F)cc1 (racemic) | 0.51 | > 20 | – |
| N#CCC(=O)N1CCN2C(=O)c3ccccc3C12c1ccc(Cl)cc1 (racemic) | 4.5 | > 21 | – |
| O=C(c1ccc(F)cc1)N1CCN2C(=O)c3ccccc3C12c1ccc(F)cc1 (racemic) | 0.71 | > 20 | – |
| O=C(c1ccc(F)cc1)N1CCN2C(=O)c3ccccc3C12c1ccc(OCC2CC2)cc1 (racemic) | 0.079 | > 20 | – |
| Cc1nnnn1/N=C/c1ccc(O)c(C(c2ccc(O)cc2)c2cc(/C=N/n3nnnc3C)ccc2O)c1 | – | – | Ratio EC50 [16]: >1400 |
| CC(C)c1ccc(C23c4ccccc4C(=O)N2CCN3C(=O)c2ccc(F)cc2)cc1 (racemic) | 1.2 | > 20 | – |
| O=C(CC1CCCCC1)N1CCN2C(=O)c3ccccc3C12c1ccc(Cl)cc1 (racemic) | 4.5 | 14 | – |
